# Shown are actives, neighbours in structure and some others; about 5.9% of the full set was active somewhere.
# T cruzi growth-1 – T. cruzi intracellular proliferation inhibitors, primary screen, cell-based, beta-gal Tulahuen parasites, NIH3T3 host, luminescence; inhibition, % at 8.34 µM; AID 624255, 2012; T. cruzi beta-gal in NIH3T3, GalScreen luminescence, 90 h; actives 5.9% (n = 77,000);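 active = mean inhibition above about 93%, with at least 55% of replicates each passing it, limit read from the data, passing the limit was not always enough; inconclusive = only one of those two conditions holds; inactive = neither condition holds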
# IDH1 mut inh – inhibitors of IDH1 R132H reductase, primary screen, biochemical, plate reader, single point; Isocitrate dehydrogenase [NADP] cytoplasmic (Homo sapiens), O75874; diaphorase/resazurin fluorescence, 60 min; inhibition, % at 10 µM; actives 0.18% (n = 70,000); AID 624101, 2012; in the data active = inhibition above about 34%; inconclusive = no clear call, values can overlap the other calls; inactive = below about 11%;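 also: 0% = DMSO and 100% = no enzyme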
# KDM4C inh – inhibitors of GASC-1 (KDM4C) histone demethylase, primary screen, biochemical, single concentration HTS; inhibition, % at 12.5 µM; Lysine-specific demethylase 4C (Homo sapiens), Q9H3R0; actives 0.15% (n = 96,000); GST-KDM4C 2-372, H3K9me3 peptide, LANCE TR-FRET;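 active = mean replicate inhibition above about 25%, with at least 55% of replicates also reaching it, limit read from the data, passing the limit was not always enough; inconclusive = only one of those two conditions met; inactive = neither condition met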
# Target sequence (Q9H3R0 2-372 limits assumed): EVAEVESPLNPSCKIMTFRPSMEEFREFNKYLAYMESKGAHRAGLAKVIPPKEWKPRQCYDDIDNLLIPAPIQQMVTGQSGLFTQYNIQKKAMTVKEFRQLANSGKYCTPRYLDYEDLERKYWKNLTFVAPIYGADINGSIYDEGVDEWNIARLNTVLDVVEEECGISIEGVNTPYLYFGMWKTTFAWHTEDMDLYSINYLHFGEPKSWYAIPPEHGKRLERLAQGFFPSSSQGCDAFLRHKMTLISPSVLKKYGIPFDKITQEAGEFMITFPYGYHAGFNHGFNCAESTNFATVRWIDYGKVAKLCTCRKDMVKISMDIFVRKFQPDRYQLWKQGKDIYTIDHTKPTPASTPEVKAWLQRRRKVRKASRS
#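 Test system: N-terminal GST-fused human GASC-1 (KDM4C) fragment, residues 2-372; quantity: GASC-1 enzyme at 10 nM final in reaction; dosing: single dose; schedule: 30 min demethylation and 1 h detection at room temperature; signal: LANCE TR-FRET, excitation 340 nm, emissions 618 and 671 nm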
# Pf Dd2 inh – P. falciparum Dd2 growth inhibitors, primary screen, SYBR Green fluorescence, single dose replicates; 72 h; stronger effect = lower value; activity change, % at 10 µM; actives 2.3% (n = 94,000); AID 1159554, 2015; in the data active = activity change below about -80%; inconclusive = no clear call, values can overlap the other calls
# T cruzi growth-2 – T. cruzi intracellular proliferation inhibitors, confirmation, cell-based, NIH3T3 host, beta-gal parasite, luminescence, cherry-pick. shares compounds with T cruzi growth-1. T. cruzi beta-gal in NIH3T3, GalScreen luminescence, 90 h. inhibition, % at 8.35 µM. actives 72% (n = 5,600). AID 651739, 2012;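 active = mean replicate inhibition above about 95% and at least 55% of replicates individually reaching it, limit read from the data; inconclusive = only one of the two criteria is met; inactive = neither criterion is met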
# T cruzi growth-3 – inhibitors of intracellular T. cruzi replication, confirmation, NIH3T3 host cells, beta-gal parasites, cherry-pick, set 2. shares compounds with T cruzi growth-1. T. cruzi beta-gal in NIH3T3, GalScreen luminescence, 90 h. inhibition, % at 2.09 µM. actives 21% (n = 5,600);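 active = mean inhibition above about 95%, with at least 55% of replicates also reaching it, limit read from the data; inconclusive = meets just one of the two conditions; inactive = meets neither condition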;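 also: plate controls were neutral control median for no effect and positive control median for full effect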
# NIH3T3 tox – cytotoxicity in mouse NIH/3T3 fibroblasts, confirmation, cytotoxicity control for T. cruzi proliferation inhibitor project, cell-based, cherry-pick, single point | shares compounds with T cruzi growth-1 | NIH/3T3 viability, CellTiter-Glo ATP luminescence, 90 h | cytotoxicity (signal decrease), % at 8.35 µM | actives 14% (n = 5,600);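 active = mean signal decrease across replicates above about 35% based on untreated-well scatter, with enough replicates individually passing, limit read from the data; inconclusive = no rule stated though some were filed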;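 also: 0% = median of neutral control wells and 100% = median of positive control wells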
# 3T3 cytotox 2 – NIH/3T3 fibroblast cytotoxicity, confirmation, cytotoxicity control, cell-based, cherry-pick, single point, set 2; shares compounds with T cruzi growth-1; NIH/3T3 viability, CellTiter-Glo ATP luminescence, 90 h; inhibition, % at 24.9 µM; actives 56% (n = 5,600);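 active = mean loss of cell viability signal at or above a set limit, and enough replicates individually reaching it; inconclusive = meets only the mean limit or only the replicate share; inactive = meets neither condition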;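 also: 0% = median of neutral control wells and 100% = median of positive control wells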
# * hit, by the source's call; ? = inconclusive; . = not tested or not shown.
SMILES,T cruzi growth-1,IDH1 mut inh,KDM4C inh,Pf Dd2 inh,T cruzi growth-2,T cruzi growth-3,NIH3T3 tox,3T3 cytotox 2
N/C(=N\c1nc(-c2cccs2)cc(C(F)(F)F)n1)Nc1cccc(Cl)c1,.,1,.,.,.,.,.,.
C[C@H]1CN([C@@H](C)CO)C(=O)c2cccc(NC(=O)c3nc4ccccc4s3)c2O[C@H]1CN(C)Cc1ccc(Cl)c(Cl)c1,97*,.,-4,-57,112*,73,47*,54*
Cc1ccccc1-c1ccc([C@H]2[C@@H](CO)N3CCCCN(S(=O)(=O)c4ccc(F)cc4)C[C@@H]23)cc1,93,.,-1,2,.,.,.,.
OC[C@@H]1Nc2ccc(-c3ccccc3)cc2[C@H]2[C@@H]1CCN2Cc1ccccc1F,50,.,0,-23,.,.,.,.
COc1ccccc1C(=O)N1C[C@@H]2[C@H](c3ccccc31)[C@H](CO)N2C(=O)C1CCOCC1,-18,.,2,5,.,.,.,.
COc1ccc(NC(=O)Nc2ccc3c(c2)CC(=O)N([C@H](C)CO)C[C@@H](C)[C@H](CN(C)Cc2ccc4c(c2)OCO4)O3)cc1,31,2,0,-37,.,.,.,.
CCCNC(=O)N1[C@@H](CO)[C@@H](c2ccccc2)[C@@H]1CNC(=O)c1cccc(F)c1,122*,.,-2,-71,81,-9,6,40*
C[C@H]1CN([C@@H](C)CO)C(=O)c2cc(NC(=O)Nc3cccc4ccccc34)ccc2O[C@H]1CN(C)S(=O)(=O)c1cccs1,79,0,-9,-3,.,.,.,.
Cc1noc(C)c1S(=O)(=O)N(C)C[C@@H]1OCCCC[C@@H](C)Oc2ccc(NS(=O)(=O)c3ccc(Cl)cc3)cc2C(=O)N([C@H](C)CO)C[C@H]1C,103*,1,-3,-57,105*,71,19,1
C[C@H]1CN([C@@H](C)CO)C(=O)c2cccc(NC(=O)C3CCCCC3)c2O[C@H]1CN(C)Cc1ccc(C(=O)Nc2ccccc2N)cc1,80,.,-1,-69,.,.,.,.
C[C@@H]1CCCCO[C@H](CN(C)Cc2ccc(C(F)(F)F)cc2)[C@H](C)CN([C@H](C)CO)C(=O)c2cc(NC(=O)c3ccncc3)ccc2O1,109*,.,-1,-30,106*,50,19,73*
OC[C@@H]1[C@H](c2ccc(C#CC3CCCC3)cc2)[C@H]2CN(CCC(F)(F)F)CCCCN12,101*,.,0,?,89,109*,58*,105*
O=C(C[C@H]1CC[C@H](NS(=O)(=O)c2ccc(F)cc2)[C@H](CO)O1)N1CCN(c2ccccc2)CC1,43,0,-2,17,.,.,.,.
C[C@@H]1CN([C@H](C)CO)C(=O)c2cccc(NC(=O)Nc3ccccc3)c2O[C@H]1CN(C)Cc1ccc(C(F)(F)F)cc1,63,4,1,-35,.,.,.,.
C[C@H]1CN([C@@H](C)CO)S(=O)(=O)c2ccc(C#Cc3ccccn3)cc2O[C@@H]1CN(C)Cc1cccc(F)c1,126*,.,-10,-5,98*,83,-32,70*
O=C(Nc1cccc(F)c1)N1CCCCN2[C@H](C1)[C@@H](c1ccc(-c3ccccc3F)cc1)[C@@H]2CO,101*,.,0,-9,?,?,96*,102*
CC(C)CC#Cc1ccc2c(c1)O[C@@H](CN(C)Cc1cccnc1)[C@@H](C)CN([C@H](C)CO)S2(=O)=O,65,10,-1,.,.,.,.,.
C/C=C/c1cnc2c(c1)C(=O)N([C@@H](C)CO)C[C@H](C)[C@@H](CN(C)Cc1ccccc1F)O2,.,0,-1,0,.,.,.,.
NC(=O)c1c(NC(=O)c2ccc(COc3cc(Cl)ccc3Cl)o2)sc2c1CCCC2,.,0,.,.,.,.,.,.
COc1ccccc1-c1ccc([C@H]2[C@@H](CO)N(C(=O)C3CCC3)[C@H]2C#N)cc1,99*,0,-1,30,30,-26,12,-6
C[C@@H]1CCCCO[C@@H](CN(C)Cc2ccccc2)[C@H](C)CN([C@@H](C)CO)C(=O)c2cc(NC(=O)NC3CCCCC3)ccc2O1,-112,.,-2,-46,.,.,.,.
CO[C@H](CN(C)C(=O)Nc1ccc(Cl)cc1)[C@@H](C)CN(Cc1ccccc1Cl)[C@H](C)CO,102*,0,3,-44,106*,78,23,77*
C[C@H](CO)N1C[C@H](C)[C@@H](CN(C)S(=O)(=O)c2ccc(Cl)cc2)OCCCC[C@H](C)Oc2ccc(NC(=O)Nc3ccc4c(c3)OCO4)cc2C1=O,106*,.,0,-64,114*,104*,2,-3
Cc1ccc(S(=O)(=O)Nc2ccc3c(c2)C(=O)N([C@H](C)CO)C[C@@H](C)[C@H](CN(C)C(=O)Cc2ccccc2)OCCCC[C@@H](C)O3)cc1,97*,-4,0,-32,108*,63,1,-15
C[C@@H]1CN([C@@H](C)CO)C(=O)c2cccc(N(C)C)c2O[C@@H]1CN(C)Cc1ccc(C(=O)Nc2ccccc2N)cc1,113*,.,.,-82*,104*,42,31,73*
CCc1cnc(N2[C@H](C#N)[C@@H](c3ccc(C#Cc4ccccc4F)cc3)[C@@H]2CO)s1,100*,.,-1,-53,100*,107*,-25,85*
CC(C)CC#Cc1ccc2c(c1)O[C@@H](CN(C)Cc1ccncc1)[C@H](C)CN([C@@H](C)CO)S2(=O)=O,132*,1,-2,-80,97*,105*,26,103*
C[C@H]1CN([C@@H](C)CO)C(=O)c2cc(N(C)C)ccc2O[C@@H]1CN(C)S(=O)(=O)c1ccc(F)cc1,.,0,1,-3,.,.,.,.
O=C([C@H]1[C@H](CO)[C@H]2Cn3c(ccc(-c4cccc(F)c4)c3=O)[C@H]2N1Cc1cocn1)N1CCCCC1,?,.,3,0,78,-20,20,24*
